One block for each compound: values may come before it. The source made the active and inactive calls. The calls are words filed in the database; no cut-off is given here.
How the values were obtained:
[1] = biological target: T1, Growth hormone secretagogue receptor type 1 (Homo sapiens, UniProt Q92847); assay: Antagonist activity at human GHS receptor by inhibition of ghrelin-induced intracellular calcium flux in CHOK cells; assay type: functional, cell-based
In short: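 CHO-K cells stably expressing human GHS-R, grown in Ultra-CHO medium with 1% dialyzed FCS and 400 µg/mL G418, plated to confluency overnight. Loaded with Fluo-4 AM plus probenecid for 1-3 h in the dark at RT, then washed. On FLIPR (ex 488/em 520 nm), compound added first and read 3 min, then ghrelin added and read another 3 min. Duplicate or triplicate wells; sigmoidal fit for IC50.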

[2] = biological target: T1, Growth hormone secretagogue receptor type 1; assay: Displacement of [125I]ghrelin from human GHS receptor expressed in CHOK cells; assay type: cell-based
In short: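 Membranes from CHO-K cells expressing human ghrelin receptor, prepared by sonication and a 60000g spin. Filtered onto PEI-soaked GF/C, washed cold, scintillation counted; percent inhibition, sigmoidal fit for IC50.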

[3] = Half life in Sprague-Dawley rat at 5 mg/kg; assay type: ADME, organism-based; set-up: dose 5 mg/kg; conditions: in vivo
In short: (§1)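 Rats dosed at 5 mg/kg: iv for AUC (µg·h/mL), clearance (L/h·kg) and Cmax (µg/mL); oral for bioavailability unless stated otherwise. Brain (µg/g) and plasma levels taken at 1 and 8 h. Mean of n = 3.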

[4] = (§2) AUC in Sprague-Dawley rat at 5 mg/kg, iv; assay type: ADME, organism-based, Plasma; set-up: dose 5 mg/kg, route intravenous; conditions: Sprague-Dawley, plasma; in short: as §1
[5] = Plasma concentration in Sprague-Dawley rat at 5 mg/kg after 1 hr; assay type: ADME, organism-based; set-up: dose 5 mg/kg; in short: as §1
[6] = Concentration in Sprague-Dawley rat brain at 5 mg/kg after 1 hr; assay type: ADME, organism-based; set-up: dose 5 mg/kg; conditions: read-out: Ct; in short: as §1
[7] = Oral bioavailability in Sprague-Dawley rat at 5 mg/kg; assay type: ADME, organism-based; conditions: in vivo; in short: as §1
[8] = Plasma clearance in Sprague-Dawley rat at 5 mg/kg, iv; assay type: ADME, organism-based; set-up: dose 5 mg/kg, route intravenous; in short: as §1
[9] = Cmax in Sprague-Dawley rat at 5 mg/kg, iv; assay type: ADME, organism-based; set-up: dose 5 mg/kg, route intravenous; conditions: in vivo; in short: as §1
[10] = Concentration in Sprague-Dawley rat brain at 5 mg/kg after 8 hrs; assay type: ADME, organism-based; set-up: dose 5 mg/kg; conditions: read-out: Ct; in short: as §1
[11] = Plasma concentration in Sprague-Dawley rat at 5 mg/kg after 8 hrs; assay type: ADME, organism-based; set-up: dose 5 mg/kg; in short: as §1
[12] = Half life in Sprague-Dawley rat at 5 mg/kg, ip; assay type: ADME, organism-based; set-up: dose 5 mg/kg, route intraperitoneal; conditions: in vivo
[13] = biological target: T2, 5-hydroxytryptamine receptor 2C (Homo sapiens, UniProt P28335); assay: Inhibition of 5HT2C receptor
T2 sequence (P28335 whole entry): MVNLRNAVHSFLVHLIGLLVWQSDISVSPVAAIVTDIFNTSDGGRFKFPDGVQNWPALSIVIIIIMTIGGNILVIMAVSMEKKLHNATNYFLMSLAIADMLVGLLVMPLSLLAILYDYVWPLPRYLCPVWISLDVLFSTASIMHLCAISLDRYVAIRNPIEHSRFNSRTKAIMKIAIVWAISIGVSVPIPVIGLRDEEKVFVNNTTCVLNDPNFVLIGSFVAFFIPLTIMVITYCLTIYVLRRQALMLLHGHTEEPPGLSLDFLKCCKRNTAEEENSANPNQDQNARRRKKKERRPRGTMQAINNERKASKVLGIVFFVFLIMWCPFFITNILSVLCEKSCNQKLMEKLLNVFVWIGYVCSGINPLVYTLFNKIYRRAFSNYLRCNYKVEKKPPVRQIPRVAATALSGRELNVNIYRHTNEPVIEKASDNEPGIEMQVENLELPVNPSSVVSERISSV

Rattus norvegicus [14] = assay: Reduction in cumulative food intake in free-fed Sprague-Dawley rat at 30 mg/kg, ip after 1 hr; assay type: functional, organism-based; set-up: dose 30 mg/kg
In short: (§3)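 Single ip dose of 10 or 30 mg/kg to free-fed or 16 h (overnight) fasted Sprague-Dawley rats. Cumulative food intake recorded at 1 and 24 h after dosing. n = 10/group, mean ± SEM; ANOVA with post hoc Dunnett.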

Rattus norvegicus [15] = assay: as §2; assay type: ADME, organism-based, Plasma; set-up: dose 5 mg/kg, route intravenous; conditions: in vivo; in short: as §1
Rattus norvegicus [16] = assay: Decrease in body weight in Sprague-Dawley rat at 30 mg/kg, ip after 24 hrs; assay type: functional, organism-based; set-up: dose 30 mg/kg
In short: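 Free-fed Sprague-Dawley rats given a single ip dose (10 or 30 mg/kg); body weight taken 24 h after dosing. n = 10/group, mean ± SEM; ANOVA with post hoc Dunnett.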

Rattus norvegicus [17] = assay: Reduction in cumulative food intake in free-fed Sprague-Dawley rat at 10 mg/kg, ip after 1 hr; assay type: functional, organism-based; set-up: dose 10 mg/kg; in short: as §3
[18] = Inhibition of adrenergic receptor
[19] = Plasma concentration in Sprague-Dawley rat at 30 mg/kg, ip after 1 hr; assay type: ADME, organism-based; set-up: dose 30 mg/kg, route intraperitoneal
In short: (§4)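 Rats given 30 mg/kg ip. Brain (µg/g) and plasma levels measured at 1 and 8 h after dosing.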

[20] = Plasma concentration in Sprague-Dawley rat at 30 mg/kg, ip after 8 hrs; assay type: ADME, organism-based; set-up: dose 30 mg/kg, route intraperitoneal; in short: as §4
[21] = Concentration in Sprague-Dawley rat brain at 30 mg/kg, ip after 8 hrs; assay type: ADME, organism-based; set-up: dose 30 mg/kg, route intraperitoneal; conditions: read-out: Ct; in short: as §4
[22] = biological target: Muscarinic acetylcholine receptor; assay: Inhibition of muscarinic receptor; assay type: protein assay
Rattus norvegicus [23] = assay: Reduction in cumulative food intake in fasted Sprague-Dawley rat at 10 mg/kg, ip after 24 hrs; assay type: functional, organism-based; set-up: dose 10 mg/kg; in short: as §3
Rattus norvegicus [24] = assay: Bioavailability in Sprague-Dawley rat at 5 mg/kg, ip; assay type: ADME, organism-based; conditions: in vivo
Rattus norvegicus [25] = assay: Reduction in cumulative food intake in fasted Sprague-Dawley rat at 30 mg/kg, ip after 24 hrs; assay type: functional; set-up: scale not given: the % may be the effect or the level left; conditions: route intraperitoneal; in short: as §3
[26] = biological target: Melanin-concentrating hormone receptor (Homo sapiens, UniProt Q969V1+Q99705); assay: Activity against MCH receptor in an intracellular calcium flux assay; assay type: functional, cell-based
[27] = Inhibition of histamine receptor
[28] = biological target: Cannabinoid receptor 1 (Homo sapiens) (UniProt P21554); assay: Inhibition of CB1 receptor at 10 uM
Rattus norvegicus [29] = assay: Reduction in cumulative food intake in free-fed Sprague-Dawley rat at 30 mg/kg, ip after 24 hrs; assay type: functional; set-up: scale not given: the % may be the effect or the level left; conditions: route intraperitoneal; in short: as §3
Rattus norvegicus [30] = assay: AUC in Sprague-Dawley rat at 5 mg/kg, ip; assay type: ADME, organism-based, Plasma; set-up: dose 5 mg/kg, route intraperitoneal; conditions: in vivo
[31] = Cmax in Sprague-Dawley rat at 5 mg/kg, ip; assay type: ADME, organism-based; set-up: dose 5 mg/kg, route intraperitoneal; conditions: in vivo
Dopamine receptor = assay: Inhibition of dopaminergic receptor; assay type: protein assay
[32] = Concentration in Sprague-Dawley rat brain at 30 mg/kg, ip after 1 hr; assay type: ADME, organism-based; set-up: dose 30 mg/kg, route intraperitoneal; conditions: read-out: Ct; in short: as §4
[33] = biological target: Nociceptin/orphanin FQ receptor, ORL1 (Homo sapiens) (UniProt P41146); assay: Inhibition of opioid like-1 receptor
[34] = Plasma clearance in Sprague-Dawley rat at 5 mg/kg, iv
Rattus norvegicus [35] = assay: Reduction in cumulative food intake in free-fed Sprague-Dawley rat at 10 mg/kg, ip after 24 hrs; assay type: functional, organism-based; set-up: dose 10 mg/kg; in short: as §3

T1 sequence (Q92847 whole entry): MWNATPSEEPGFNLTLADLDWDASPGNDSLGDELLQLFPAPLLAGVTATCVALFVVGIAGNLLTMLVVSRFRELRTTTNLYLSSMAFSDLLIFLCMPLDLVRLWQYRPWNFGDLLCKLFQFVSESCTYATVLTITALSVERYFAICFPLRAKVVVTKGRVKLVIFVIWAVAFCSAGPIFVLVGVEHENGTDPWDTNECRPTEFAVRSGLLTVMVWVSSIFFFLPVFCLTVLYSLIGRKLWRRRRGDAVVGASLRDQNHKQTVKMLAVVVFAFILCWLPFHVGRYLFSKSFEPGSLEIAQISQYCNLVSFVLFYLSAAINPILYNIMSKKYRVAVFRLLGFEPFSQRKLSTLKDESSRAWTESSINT
Chain of Cannabinoid receptor 1 (Homo sapiens) (P21554 whole entry): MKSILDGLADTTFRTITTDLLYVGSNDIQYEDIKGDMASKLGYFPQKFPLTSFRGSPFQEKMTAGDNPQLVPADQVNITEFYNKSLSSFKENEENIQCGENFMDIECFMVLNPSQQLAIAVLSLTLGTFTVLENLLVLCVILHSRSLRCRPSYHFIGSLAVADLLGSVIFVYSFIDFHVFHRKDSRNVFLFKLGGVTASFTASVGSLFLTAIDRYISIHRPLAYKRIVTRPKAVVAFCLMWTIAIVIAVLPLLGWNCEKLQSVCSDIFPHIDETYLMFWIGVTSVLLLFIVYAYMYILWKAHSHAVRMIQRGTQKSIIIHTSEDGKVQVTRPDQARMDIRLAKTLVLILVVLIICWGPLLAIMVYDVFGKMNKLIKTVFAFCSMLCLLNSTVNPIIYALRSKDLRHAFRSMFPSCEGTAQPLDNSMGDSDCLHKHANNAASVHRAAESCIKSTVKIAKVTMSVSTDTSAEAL
Chain of Nociceptin/orphanin FQ receptor, ORL1 (Homo sapiens) (P41146 whole entry, looked up): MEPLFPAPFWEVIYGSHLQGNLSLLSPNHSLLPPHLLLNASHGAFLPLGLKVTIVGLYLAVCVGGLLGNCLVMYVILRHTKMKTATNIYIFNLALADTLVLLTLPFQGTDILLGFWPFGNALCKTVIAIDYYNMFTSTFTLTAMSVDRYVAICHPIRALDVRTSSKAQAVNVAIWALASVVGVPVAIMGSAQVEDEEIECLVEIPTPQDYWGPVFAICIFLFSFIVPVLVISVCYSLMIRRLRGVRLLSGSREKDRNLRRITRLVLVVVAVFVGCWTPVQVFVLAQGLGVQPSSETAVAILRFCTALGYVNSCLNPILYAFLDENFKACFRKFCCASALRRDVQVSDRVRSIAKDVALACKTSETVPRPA

Structure (SMILES): CCc1nc(N)nc(N)c1-c1ccc(NCc2ccc(C(C)O)cc2)cc1 (stereo not given)
IC50 [1]: 110 nM | IC50 [2]: 13 nM

Structure (SMILES): CCc1nc(N)nc(N)c1-c1ccc(NCc2ccc(S(C)(=O)=O)cc2)c(Cl)c1
half-life [3]: 8.7 h | AUC [4]: 2700 ng·h/mL | concentration at 1 h [5]: 1040 ng/mL | IC50 [1]: 11 nM | concentration at 1 h [6]: 30 ng/g | bioavailability [7]: 78% | IC50 [2]: 4.2 nM | clearance [8]: 26.7 mL/min/kg | Cmax [9]: 160 ng/mL

Structure (SMILES): CCc1nc(N)nc(N)c1-c1ccc(NCc2ccc(Cl)cc2)cc1
half-life [3]: 5.2 h | AUC [4]: 2200 ng·h/mL | concentration at 8 h [10]: 600 ng/g | concentration at 1 h [5]: 250 ng/mL | concentration at 8 h [11]: 110 ng/mL | IC50 [1]: 1380 nM | concentration at 1 h [6]: 2740 ng/g | bioavailability [7]: 76% | IC50 [2]: 310 nM | clearance [8]: 30 mL/min/kg | Cmax [9]: 170 ng/mL

Structure (SMILES): CCc1nc(N)nc(N)c1-c1ccc(NCc2cc(F)c(S(C)(=O)=O)c(F)c2)cc1
IC50 [1]: 45 nM | IC50 [2]: 2.4 nM

Structure (SMILES): CCc1nc(N)nc(N)c1-c1ccc(NCc2ccc(S(C)(=O)=O)cc2)c(Br)c1
IC50 [1]: 42 nM | IC50 [2]: 5.7 nM

Structure (SMILES): CCc1nc(N)nc(N)c1-c1ccc(NCc2ccnc(Cl)c2)cc1
IC50 [1]: 220 nM | IC50 [2]: 110 nM

Structure (SMILES): CCc1nc(N)nc(N)c1-c1ccc(CNc2ccc(S(C)(=O)=O)cc2)cc1
IC50 [1]: 120 nM | IC50 [2]: 9.8 nM

Structure (SMILES): CCc1nc(N)nc(N)c1-c1ccc(NCc2cc(F)c(S(=O)(=O)C(F)(F)F)c(F)c2)cc1
IC50 [1]: 690 nM | IC50 [2]: 21 nM

More lines, main results first:

IC50 [1]: 5.8 nM | IC50 [2]: 0.2 nM
Structure (SMILES): Nc1nc(N)c(-c2ccc(NCc3ccc([N+](=O)[O-])cc3)cc2)c(COCc2ccccc2)n1

IC50 [1]: 780 nM | IC50 [2]: 130 nM
Structure (SMILES): Nc1nc(N)c(-c2ccc(NCc3cnc4ccccc4c3)cc2)c(COCc2ccccc2)n1

IC50 [1]: 320 nM | IC50 [2]: 43 nM
Structure (SMILES): Nc1nc(N)c(-c2ccc(NCc3ccc(Cl)s3)cc2)c(COCc2ccccc2)n1

IC50 [1]: 85 nM | IC50 [2]: 1 nM
Structure (SMILES): Nc1nc(N)c(-c2ccc(NCc3cc(F)c(S(=O)(=O)C(F)(F)F)c(F)c3)cc2)c(COCc2ccccc2)n1

IC50 [1]: 3150 nM | IC50 [2]: 300 nM
Structure (SMILES): CCc1nc(N)nc(N)c1-c1ccc(CNc2ccc(Cl)cc2)cc1

half-life [12]: 3.9 h | IC50 [13]: > 33000 nM | AUC (Rattus norvegicus [15]): 120 ng·h/mL | IC50 [18]: > 33000 nM | concentration at 1 h [19]: 500 ng/mL | concentration at 8 h [10]: 50 ng/g | concentration at 8 h [20]: 190 ng/mL | concentration at 1 h [5]: 350 ng/mL | concentration at 8 h [21]: 140 ng/g | IC50 [22]: > 5500 nM | concentration at 8 h [11]: 30 ng/mL | IC50 [1]: 180 nM | F (Rattus norvegicus [24]): 68% | concentration at 1 h [6]: 1070 ng/g | bioavailability [7]: 5.5% | IC50 [26]: > 10000 nM | IC50 [27]: > 33000 nM | inhibition [28]: -1% | AUC (Rattus norvegicus [30]): 1140 ng·h/mL | Cmax [31]: 260 ng/mL | IC50 (Dopamine receptor): > 33000 nM | IC50 [2]: 19 nM | concentration at 1 h [32]: 330 ng/g | IC50 [33]: > 33000 nM | clearance [34]: 36.7 mL/min/kg | Cmax [9]: 54 ng/mL
Structure (SMILES): Nc1nc(N)c(-c2ccc(NCc3ccc(Cl)cc3)cc2)c(COCc2ccccc2)n1
Activity (Rattus norvegicus [14]): Dose-dependent effect | Activity (Rattus norvegicus [16]): Active | Activity (Rattus norvegicus [17]): Dose-dependent effect | Activity (Rattus norvegicus [23]): Dose-dependent effect | Activity (Rattus norvegicus [25]): 24% | Activity (Rattus norvegicus [29]): 29% | Activity (Rattus norvegicus [35]): Dose-dependent effect

half-life [3]: 5.5 h | AUC [4]: 1600 ng·h/mL | concentration at 1 h [5]: 270 ng/mL | IC50 [1]: 23 nM | concentration at 1 h [6]: 530 ng/g | bioavailability [7]: 68% | IC50 [2]: 11 nM | clearance [8]: 43.3 mL/min/kg | Cmax [9]: 140 ng/mL
Structure (SMILES): CCc1nc(N)nc(N)c1-c1ccc(NCc2ccc([N+](=O)[O-])cc2)cc1

IC50 [1]: 16 nM | IC50 [2]: 0.8 nM
Structure (SMILES): Nc1nc(N)c(-c2ccc(CNc3ccc([N+](=O)[O-])cc3)cc2)c(COCc2ccccc2)n1

IC50 [1]: 3610 nM | IC50 [2]: 83 nM
Structure (SMILES): N#Cc1ccc(COc2ccc(-c3c(N)nc(N)nc3COCc3ccccc3)cc2)cc1

IC50 [1]: 980 nM | IC50 [2]: 50 nM
Structure (SMILES): Nc1nc(N)c(-c2ccc(NCc3ccccc3)cc2)c(COCc2ccccc2)n1

— ChEMBL document CHEMBL1146071, “2,4-diaminopyrimidine derivatives as potent growth hormone secretagogue receptor antagonists” (J Med Chem, 2006)
